From ChEMBL document CHEMBL1140759, “Synthesis, anti-Toxoplasma gondii and antimicrobial activities of benzaldehyde 4-phenyl-3-thiosemicarbazones and 2-[(phenylmethylene)hydrazono]-4-oxo-3-phenyl-5-thiazolidineacetic acids” (Bioorg Med Chem, 2008)
pIC50: −log10 of the molar value.

Legend:
[1] = tested on: Toxoplasma gondii; experiment: Antiparasitic activity against Toxoplasma gondii infected african green monkey Vero cells at 2 mM assessed as infected cells; assay type: functional
Procedure, shortened: (§1)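 Vero cells were infected with RH-strain tachyzoites (5:1 parasite:cell) for 1 h, washed with PBS, and grown 24 h at 37 °C in medium 199 with 5% FCS. Compound was then added for 24 h. Cells were fixed with Bouin's, stained with Giemsa, and at least 400 cells were counted by light microscopy for the percentage infected. Hydroxyurea and sulfadiazine served as references.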

[2] = tested on: Toxoplasma gondii; experiment: Antiparasitic activity against Toxoplasma gondii infected african green monkey Vero cells at 0.1 mM assessed as infected cells; assay type: functional; procedure, shortened: as §1
[3] = tested on: Toxoplasma gondii; experiment: Antiparasitic activity against Toxoplasma gondii infected african green monkey Vero cells at 5 mM assessed as infected cells; assay type: functional; procedure, shortened: as §1
[4] = tested on: Toxoplasma gondii; experiment: Antiparasitic activity against Toxoplasma gondii infected african green monkey Vero cells at 8 mM assessed as infected cells; assay type: functional; procedure, shortened: as §1
[5] = tested on: Toxoplasma gondii; experiment: Antiparasitic activity against Toxoplasma gondii infected african green monkey Vero cells at 20 mM assessed as infected cells; assay type: functional; procedure, shortened: as §1
[6] = tested on: Vero; experiment: Inhibition of uninfected african green monkey Vero cells; assay type: cell-based; details: Chlorocebus sabaeus
[7] = tested on: Toxoplasma gondii; experiment: Inhibition of Toxoplasma gondii infected in african green monkey Vero cells; assay type: functional, organism-based
Procedure, shortened: (§2)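 Infected Vero cultures were exposed to compound at 0.01–30 mM for 24 h, in triplicate per assay. IC50 for infected cells and intracellular parasites was derived by non-linear regression, using trypan blue exclusion.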

[8] = tested on: Toxoplasma gondii; experiment: Inhibition of intracellular parasite Toxoplasma gondii; assay type: functional, organism-based; procedure, shortened: as §2
[9] = tested on: Staphylococcus aureus; experiment: Antimicrobial activity against Staphylococcus aureus at 300 ug/disc; assay type: functional; details: read-out: IZ
Procedure, shortened: (§3)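 Disc diffusion on agar plates inoculated with a standardized microbial suspension, with paper discs carrying known compound amounts. DMSO-only discs served as negative controls, and chloramphenicol, rifampicin (bacteria) or nistatin (fungi) as references. The read-out is the mean inhibition zone diameter in mm. Each run was done three times and repeated if results differed.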

[10] = tested on: Bacillus subtilis; experiment: Antimicrobial activity against Bacillus subtilis at 300 ug/disc; assay type: functional; details: read-out: IZ; procedure, shortened: as §3
[11] = tested on: Micrococcus luteus; experiment: Antimicrobial activity against Micrococcus luteus at 300 ug/disc; assay type: functional; details: read-out: IZ; procedure, shortened: as §3
[12] = tested on: Escherichia coli; experiment: Antimicrobial activity against Escherichia coli at 300 ug/disc; assay type: functional; details: read-out: IZ; procedure, shortened: as §3
[13] = tested on: Klebsiella pneumoniae; experiment: Antimicrobial activity against Klebsiella pneumoniae at 300 ug/disc; assay type: functional; details: read-out: IZ; procedure, shortened: as §3
[14] = tested on: Enterococcus faecalis; experiment: Antimicrobial activity against Streptococcus faecalis at 300 ug/disc; assay type: functional; details: read-out: IZ; procedure, shortened: as §3
[15] = tested on: Mycolicibacterium phlei; experiment: Antimicrobial activity against Mycobacterium phlei at 300 ug/disc; assay type: functional; details: read-out: IZ; procedure, shortened: as §3
[16] = tested on: Mycolicibacterium smegmatis; experiment: Antimicrobial activity against Mycobacterium smegmatis at 300 ug/disc; assay type: functional; details: read-out: IZ; procedure, shortened: as §3
[17] = tested on: Mycobacterium tuberculosis; experiment: Antimicrobial activity against Mycobacterium tuberculosis at 300 ug/disc; assay type: functional; details: read-out: IZ
Procedure, shortened: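 Agar disc diffusion: paper discs loaded with compound placed on agar plates seeded with a standardised microbial suspension. DMSO-only discs served as negative control. Chloramphenicol and rifampicin (bacteria) or nistatin (fungi) gave reference zones. Read-out was mean zone of inhibition diameter (mm). Each experiment was run three times and repeated if results differed.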

[18] = tested on: Saccharomyces cerevisiae; experiment: Antimicrobial activity against Saccharomyces cerevisiae at 300 ug/disc; assay type: functional; details: read-out: IZ; procedure, shortened: as §3
[19] = tested on: Candida; experiment: Antimicrobial activity against Candida sp. IMUR1224 at 300 ug/disc; assay type: functional; details: read-out: IZ; procedure, shortened: as §3
[20] = tested on: Candida albicans; experiment: Antimicrobial activity against Candida albicans at 300 ug/disc; assay type: functional; details: read-out: IZ; procedure, shortened: as §3
[21] = tested on: Candida; experiment: Antimicrobial activity against Candida sp. IMUR4249 at 300 ug/disc; assay type: functional; details: read-out: IZ; procedure, shortened: as §3
[22] = tested on: Candida; experiment: Antimicrobial activity against Candida sp. IMUR720 at 300 ug/disc; assay type: functional; details: read-out: IZ; procedure, shortened: as §3

SMILES	Activity [1]	Activity [2]	Activity [3]	Activity [4]	Activity [5]	pIC50 [6]	pIC50 [7]	pIC50 [8]	zone of inhibition at 300 µg/disc [9]	zone of inhibition at 300 µg/disc [10]	zone of inhibition at 300 µg/disc [11]	zone of inhibition at 300 µg/disc [12]	zone of inhibition at 300 µg/disc [13]	zone of inhibition at 300 µg/disc [14]	zone of inhibition at 300 µg/disc [15]	zone of inhibition at 300 µg/disc [16]	zone of inhibition at 300 µg/disc [17]	zone of inhibition at 300 µg/disc [18]	zone of inhibition at 300 µg/disc [19]	zone of inhibition at 300 µg/disc [20]	other results
O=C(O)CC1S/C(=N\N=C\c2cccc(Cl)c2)N(c2ccccc2)C1=O (centres undefined)	34.8%	53.74%	33.5%	0%	0%	2.00	2.52	2.70	< 7 mm	< 7 mm	16 mm	< 7 mm	< 7 mm	12 mm	< 7 mm	< 7 mm	< 7 mm	< 7 mm	< 7 mm	< 7 mm	zone of inhibition at 300 µg/disc [21]: 11 mm; zone of inhibition at 300 µg/disc [22]: < 7 mm
CN(C)c1ccc(/C=N/N=C2\SC(CC(=O)O)C(=O)N2c2ccccc2)cc1 (centres undefined)	0%	50.58%	0%	0%	0%	3.00	4.30	4.30	< 7 mm	< 7 mm	10 mm	< 7 mm	< 7 mm	< 7 mm	< 7 mm	< 7 mm	< 7 mm	< 7 mm	< 7 mm	< 7 mm	zone of inhibition at 300 µg/disc [21]: 16 mm; zone of inhibition at 300 µg/disc [22]: < 7 mm
COc1ccc(/C=N/N=C2\SC(CC(=O)O)C(=O)N2c2ccccc2)cc1 (centres undefined)	4.51%	27.32%	5.9%	0%	0%	2.22	3.30		< 7 mm	11 mm	16 mm	< 7 mm	< 7 mm	< 7 mm	< 7 mm	< 7 mm	< 7 mm	< 7 mm	< 7 mm	15 mm	zone of inhibition at 300 µg/disc [21]: 16 mm; zone of inhibition at 300 µg/disc [22]: < 7 mm
Cc1cccc(/C=N/N=C2\SC(CC(=O)O)C(=O)N2c2ccccc2)c1 (centres undefined)	15.54%	66%	16.19%	10.13%	0%	2.05	3.00	3.30	< 7 mm	< 7 mm	22 mm	< 7 mm	< 7 mm	11 mm	< 7 mm	< 7 mm	< 7 mm	< 7 mm	< 7 mm	9 mm	zone of inhibition at 300 µg/disc [21]: < 7 mm; zone of inhibition at 300 µg/disc [22]: < 7 mm
COc1cc(/C=N/N=C2\SC(CC(=O)O)C(=O)N2c2ccccc2)ccc1O (centres undefined)	41.96%	46.02%	3.5%	0%	0%	4.00	2.52	3.00	< 7 mm	< 7 mm	< 7 mm	< 7 mm	< 7 mm	< 7 mm	< 7 mm	< 7 mm	< 7 mm	< 7 mm	< 7 mm	< 7 mm	zone of inhibition at 300 µg/disc [22]: < 7 mm
O=C(O)CC1S/C(=N\N=C\c2ccccc2)N(c2ccccc2)C1=O (centres undefined)	48.5%	69.7%	14.6%	0%	0%	2.30	2.40	3.00	< 7 mm	15 mm	20 mm	< 7 mm	< 7 mm	12 mm	7 mm	9 mm	14 mm	< 7 mm	< 7 mm	8 mm	zone of inhibition at 300 µg/disc [21]: < 7 mm; zone of inhibition at 300 µg/disc [22]: < 7 mm
Cc1ccc(/C=N/N=C2\SC(CC(=O)O)C(=O)N2c2ccccc2)cc1 (centres undefined)	1.23%	39.2%	0%	0%	0%	3.00	4.00	4.30	< 7 mm	< 7 mm	16 mm	< 7 mm	< 7 mm	12 mm	< 7 mm	< 7 mm	< 7 mm				
COc1cc(/C=N/N=C2\SC(CC(=O)O)C(=O)N2c2ccccc2)cc(OC)c1OC (centres undefined)	14.33%	55.57%	15.63%	7.2%	0%	2.70	3.00	3.30	< 7 mm	19 mm	25 mm	< 7 mm	< 7 mm	< 7 mm	< 7 mm	< 7 mm	< 7 mm	< 7 mm	< 7 mm	10 mm	zone of inhibition at 300 µg/disc [21]: 15 mm; zone of inhibition at 300 µg/disc [22]: < 7 mm
